The values below come from ChEMBL document CHEMBL1123027, “Synthesis and biological activity of 5-thiobredinin and certain related 5-substituted imidazole-4-carboxamide ribonucleosides” (J Med Chem, 1985).

For data set [1], the system named is Mus musculus. Put plainly: The maximum tolerated dose was evaluated in mice and expressed in terms of mg/kg of body weight. In kind it is functional.
The subject of data set [2] is Rift Valley fever virus. Put plainly: In vitro antiviral activity was tested against rift valley fever virus(RVF) virus. In kind it is functional. Conditions: read-out: ED50 (the source's name).
Data set [3] has as its system Venezuelan equine encephalitis virus. Put plainly: In vitro antiviral activity was tested against venezuelan equine encephalomyelitis (VEE) virus. The class given is functional. Conditions: read-out: ED50 (the source's name).
In data set [4] the test system is Human alphaherpesvirus 2. Put plainly: In vitro antiviral activity was tested against herpes simplex type 2 (HSV-2). In kind it is functional. Conditions: read-out: ED50 (the source's name). The procedure, abridged:
(§1)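 Vero cell monolayers, grown 24 h at 37 °C in 5% CO2 to confluency, were infected with HSV-2 (strain 333) at 100 TCID50 per well. After 30-min adsorption at 37 °C, compound was added in seven 0.5-log steps, final 5 × 10⁻⁶ to 5 × 10⁻³ M, in duplicate wells. After 72 h at 37 °C, the ED50 was taken as 50% inhibition of viral CPE versus untreated controls.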

For data set [5], the system named is Vero. Put plainly: Maximum tolerated concentration (MTC) was evaluated in vero cells. In kind it is functional, Chlorocebus sabaeus. The procedure, abridged: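 Confluent, uninfected Vero monolayers were given compound in seven 0.5-log steps, final 5 × 10⁻⁶ to 5 × 10⁻³ M, one well per concentration, for 72 h at 37 °C in 5% CO2. Wells were checked by microscope for changes in morphology or monolayer density (lysis, rounding, detachment). The MTC is the lowest concentration giving visible cytotoxicity.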

Data set [6] relates to Human respirovirus 3. Put plainly: In vitro antiviral activity was tested against parainfluenza type 3 (para3) virus. Conditions: read-out: ED50 (the source's name). In kind it is functional, para influenza virus.
The subject of data set [7] is Vaccinia virus. Put plainly: In vitro antiviral activity was tested against vaccinia virus(VV) virus. The class given is functional. Conditions: Orthopoxvirus vaccinia; read-out: ED50 (the source's name).
The test system of data set [8] is Rift Valley fever virus. Put plainly: (§2) Therapeutic index against Rift valley fever virus. Conditions: in vivo, read-out: Therapeutic index. In kind it is organism-based.
Data set [9] deals with Vaccinia virus. Put plainly: In vitro antiviral activity was tested against vaccinia virus(VV). Conditions: Orthopoxvirus vaccinia; read-out: ED50 (the source's name). The class given is functional.
The subject of data set [10] is Human respirovirus 3. Put plainly: In vitro against parainfluenza type 3 (para3) virus. The class given is functional, para influenza virus. Conditions: read-out: ED50 (the source's name).
Data set [11] has as its system Venezuelan equine encephalomyelitis virus (VEE). Put plainly: Therapeutic index against Venezuelan equine encephalomyelitis virus. In kind it is organism-based. Conditions: venezuelan equine encephalitis virus, in vivo; read-out: Therapeutic index.
In data set [12] the test system is Human alphaherpesvirus 2. Put plainly: In vitro antiviral activity was tested against herpes simplex type 2 (HSV-2) virus. In kind it is functional. Conditions: read-out: ED50 (the source's name).
Data set [13] concerns Mus musculus. Put plainly: The maximum tolerated dose was evaluated in mice (mg/kg of body weight). The class given is functional.
The test system of data set [14] is Rift Valley fever virus. The description is as §2. Conditions: read-out: Therapeutic index.
Data set [15] relates to Human alphaherpesvirus 2. Put plainly: In vitro antiviral activity was tested against herpes simplex virus type 2 (HSV-2). The class given is functional. Conditions: read-out: ED50 (the source's name). The procedure, abridged: as §1
In data set [16] the test system is Mus musculus. Put plainly: The maximum tolerated dose was evaluated in mice and is expressed as mg/kg of body weight. The class given is functional.
In data set [17] the test system is Venezuelan equine encephalomyelitis virus (VEE). Put plainly: Therapeutic index against Venezuelan equine encephalomyelitis virus (VEE). Conditions: Venezuelan equine encephalitis virus; read-out: Therapeutic index.
Data set [18] deals with Human respirovirus 3. Put plainly: In vitro antiviral activity was tested against parainfluenza virus type 3 (para3) virus. In kind it is functional, para influenza virus. Conditions: read-out: ED50 (the source's name).
Data set [19] relates to Mus musculus. Put plainly: The maximum tolerated dose was evaluated in mice expressed in terms of mg/kg of body weight. In kind it is functional.

For `NC(=O)c1ncn(C2O[C@H](CO)[C@@H](O)[C@H]2O)c1SCc1ccccc1` (stereo partly drawn), the MTC in data set [1] was greater than 146 mg/kg; in data set [5], greater than 5 mM. Besides, the EC50 in data set [2] was 1 mM; in [3], 1 mM; in [4] it was greater than 5 mM; in data set [6] it was 4.4 mM; in [7], 230 µM. Besides, in [8], the selectivity ratio stood at 1.9.
With `NC(=O)c1ncn(C2O[C@H](CO)[C@@H](O)[C@H]2O)c1S` (stereo partly drawn), the MTC in data set [1] was greater than 110 mg/kg; in [5], greater than 5 mM. The EC50 was greater than 2 mM in data set [2]; greater than 2 mM in [3]; greater than 5 mM in data set [4]; 3.8 mM in data set [9]; 5 mM in data set [6]. Moreover, the selectivity ratio in [8] is 1.1.
In the case of `CS(=O)(=O)c1c(C(N)=O)ncn1C1O[C@H](CO)[C@@H](O)[C@H]1O` (stereo partly drawn), the EC50 is greater than 5 mM in [10]; 0.0087 mM in data set [2]; 0.65 mM in data set [3]; greater than 5 mM in data set [9]; 5 mM in data set [12]. Further, the MTC in [1] was greater than 400 mg/kg; in data set [5], greater than 5 mM. Moreover, the values for the selectivity ratio in [11] and in [8] were 1.4 and 2.8, respectively.
Turning to `CCS(=O)(=O)c1c(C(N)=O)ncn1C1O[C@H](CO)[C@@H](O)[C@H]1O` (stereo partly drawn), the MTC in data set [1] was greater than 134 mg/kg; in data set [5] it was greater than 5 mM. Moreover, the EC50 is greater than 2 mM in [2]; greater than 2 mM in [3]; greater than 5 mM in data set [4]; 3.5 mM in data set [9]; greater than 5 mM in data set [6]. In data set [8], the selectivity ratio amounted to 1.21.
On to `NC(=O)c1ncn([C@@H]2O[C@H](CO)[C@@H](O)[C@H]2O)n1` [RIBAVIRIN], for which the MTC in data set [13] was greater than 100 mg/kg. The selectivity ratio in [14] is 4; in [11], 1.5.
For the compound `CSc1c(C(N)=O)ncn1C1O[C@H](CO)[C@@H](O)[C@H]1O` (stereo partly drawn), the EC50 in [15] is 4.1 mM; in [2], 1.8 mM; in data set [3] it was greater than 1.7 mM; in data set [6], 0.73 mM; in data set [7], 280 µM. In addition, the MTC in data set [16] was greater than 100 mg/kg; in [5] it was 1.6 mM. For the same compound, the values for the selectivity ratio in data set [17] and in [8] were 0.9 and 1.2, respectively.
`CCSc1c(C(N)=O)ncn1C1O[C@H](CO)[C@@H](O)[C@H]1O` (stereo partly drawn): the EC50 in data set [15] is greater than 5 mM; in data set [18], greater than 5 mM; in data set [2] it was greater than 2 mM; in data set [3], greater than 2 mM; in data set [7] it was 2600 µM. For the same compound, the MTC is greater than 5 mM in [5] and greater than 121 mg/kg in data set [19]. Also, the selectivity ratio in data set [8] worked out at 1.4.
Consider `Cc1c(C(N)=O)ncn1C1O[C@H](CO)[C@@H](O)[C@H]1O` (stereo partly drawn), for which the EC50 amounted to 1.8 mM in data set [2], 4 mM in data set [12], 0.5 mM in [6] and 1400 µM in data set [7]. The MTC in [5] came out at 1.6 mM.
